Test results from ChEMBL document CHEMBL5357067, “Selective (α)-l-Rhamnosylation and Neuroprotective Activity Exploration of Cardiotonic Steroids” (ACS Med Chem Lett, 2024).
Activity calls are given as the source filed them. The calls are words filed in the database; no cut-off is given here.

Tests used:
Format in all cases: functional, cell-based
Glial cell [1] = experiment: Antiinflammatory activity in C57BL/6J mouse primary glial cells assessed as effect on TNF-alpha mRNA level at 200 nM incubated for 24 hrs by qPCR analysis
Glial cell [2] = experiment: Antiinflammatory activity in C57BL/6J mouse primary glial cells assessed as decrease in LPS-induced IL-1 mRNA level at 200 nM preincubated for 24 hrs followed by LPS stimulation by qPCR analysis
In short: (§1)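 Primary glia from whole brains of 1–2-day-old neonatal C57BL/6J mice (meninges removed, collected in Ca/Mg-free HBSS, oligodendrocytes and neurons separated off). Cells were given 200 nM steroid and stimulated with LPS 250 ng/mL. DMSO served as negative control. Gene expression was measured by qPCR. Data are mean ± SEM, analysed by two-way ANOVA with Newman-Keuls post hoc test.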

Glial cell [3] = experiment: Antiinflammatory activity in C57BL/6J mouse primary glial cells assessed as decrease in LPS-induced IL-6 mRNA level at 200 nM preincubated for 24 hrs followed by LPS stimulation by qPCR analysis; in short: as §1
Glial cell [4] = experiment: Antiinflammatory activity in C57BL/6J mouse primary glial cells assessed as decrease in LPS-induced TNF-alpha mRNA level at 200 nM preincubated for 24 hrs followed by LPS stimulation by qPCR analysis; in short: as §1
Glial cell [5] = experiment: Antiinflammatory activity in C57BL/6J mouse primary glial cells assessed as effect on IL-1 mRNA level at 200 nM incubated for 24 hrs by qPCR analysis
Glial cell [6] = experiment: Antiinflammatory activity in C57BL/6J mouse primary glial cells assessed as effect on IL-6 mRNA level at 200 nM incubated for 24 hrs by qPCR analysis
Glial cell [7] = experiment: Antiinflammatory activity in C57BL/6J mouse primary glial cells assessed as effect on IKBKE mRNA level at 200 nM incubated for 24 hrs by qPCR analysis
Glial cell [8] = experiment: Antiinflammatory activity in C57BL/6J mouse primary glial cells assessed as decrease in LPS-induced IKBKE mRNA level at 200 nM preincubated for 24 hrs followed by LPS stimulation by qPCR analysis; in short: as §1

C[C@@H]1O[C@@H](O[C@H]2CC[C@]3(CO)[C@H]4CC[C@]5(C)[C@@H](C6=CC(=O)OC6)CC[C@]5(O)[C@@H]4CC[C@]3(O)C2)[C@H](O)[C@H](O)[C@H]1O
Activity (Glial cell [1]): inactive
Activity (Glial cell [2]): Active
Activity (Glial cell [3]): Active
Activity (Glial cell [4]): Active
Activity (Glial cell [5]): inactive
Activity (Glial cell [6]): inactive
Activity (Glial cell [7]): inactive
Activity (Glial cell [8]): Active

C[C@@H]1O[C@@H](O[C@H]2C[C@@H]3O[C@@H]4C[C@]5(C)[C@@H](C6=CC(=O)OC6)CC[C@]5(O)[C@@H]5CC[C@](O)(C2)[C@@]3(CO)[C@H]54)[C@H](O)[C@H](O)[C@H]1O
Activity (Glial cell [1]): inactive
Activity (Glial cell [2]): Active
Activity (Glial cell [3]): Active
Activity (Glial cell [4]): Active
Activity (Glial cell [5]): inactive
Activity (Glial cell [6]): inactive
Activity (Glial cell [7]): inactive
Activity (Glial cell [8]): Active

C[C@@H]1O[C@@H](O[C@H]2C[C@@H](O)[C@]3(CO)[C@H]4[C@H](O)C[C@]5(C)[C@@H](C6=CC(=O)OC6)CC[C@]5(O)[C@@H]4CC[C@]3(O)C2)[C@H](O)[C@H](O)[C@H]1O
Activity (Glial cell [1]): inactive
Activity (Glial cell [2]): Active
Activity (Glial cell [3]): Active
Activity (Glial cell [4]): Active
Activity (Glial cell [5]): inactive
Activity (Glial cell [6]): inactive
Activity (Glial cell [7]): inactive
Activity (Glial cell [8]): Active

C[C@H]1O[C@@H](O[C@H]2[C@@H](O)C[C@H](O[C@H]3[C@@H](O)C[C@H](O[C@H]4CC[C@@]5(C)[C@H](CC[C@@H]6[C@@H]5C[C@@H](O)[C@]5(C)[C@@H](C7=CC(=O)OC7)CC[C@]65O)C4)O[C@@H]3C)O[C@@H]2C)C[C@H](O)[C@@H]1O
Activity (Glial cell [1]): inactive
Activity (Glial cell [5]): inactive
Activity (Glial cell [6]): inactive
Activity (Glial cell [7]): inactive

C[C@]12C[C@H]3O[C@H]4C[C@H](O)C[C@@]5(O)CC[C@H]([C@H]3[C@@]45CO)[C@@]1(O)CC[C@@H]2C1=CC(=O)OC1
Activity (Glial cell [1]): inactive
Activity (Glial cell [2]): inactive
Activity (Glial cell [3]): inactive
Activity (Glial cell [4]): inactive
Activity (Glial cell [5]): inactive
Activity (Glial cell [6]): inactive
Activity (Glial cell [7]): inactive
Activity (Glial cell [8]): inactive

C[C@@H]1O[C@@H](OC[C@@]23[C@@H]4[C@H]5CC[C@]2(O)C[C@@H](O)C[C@@H]3O[C@@H]4C[C@]2(C)[C@@H](C3=CC(=O)OC3)CC[C@]52O)[C@H](O)[C@H](O)[C@H]1O
Activity (Glial cell [1]): inactive
Activity (Glial cell [3]): inactive
Activity (Glial cell [4]): Active
Activity (Glial cell [5]): inactive
Activity (Glial cell [6]): inactive
Activity (Glial cell [7]): inactive
Activity (Glial cell [8]): Active
